# This is a sample that favours compounds with a hit; in the whole collection about 2.1% have one here.
# iPSC survival up: enhancers of human iPSC single-cell survival; hiPSC single-cell survival, ATPlite luminescence; 100% = ROCK inhibitor wells, 0% = DMSO; survival enhancement, % at 20 µM; hit rate 0.044% among 360,000; AID 602274; in the data active means survival enhancement above about 18%;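 further: cells exposed to compounds for 16 hours before the ATP read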
# H9c2 protect: modulators protecting cardiomyocytes from myocardial damage; H9c2 cardiomyocytes, H2O2 injury protection, ATPLite, 2 h; protection from H2O2 cell death, % at 20 µM; hit rate 0.63% among 360,000;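 active means compounds giving at least 50% protection of heart cells from peroxide-induced death in the single-dose screen, raw or plate-pattern-corrected value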;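 further: 0% = DMSO wells with peroxide and 100% = DMSO wells without peroxide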
# CRFR2-BP ag: CRF-BP/CRF-R2 complex agonism; HEK293 CRF-R2/CRF-BP, calcium dye fluorescence (FLIPR); percent of saturating CRF peptide response; activation, % at 13.2 µM; hit rate 0.46% among 350,000; AID 588473;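 active means activation of at least 50%, plus an integration ratio under a set limit after plate pattern correction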;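 further: plate controls were neutral control wells without compound for no effect and CRF at EC100 for full effect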
# CRFR2-BP antag: blocks CRF-induced signaling of the CRF-BP/CRF-R2 complex. HEK293 CRF-R2/CRF-BP, CRF-induced calcium fluorescence. inhibition, % at 11.8 µM. hit rate 0.59% among 350,000;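 active means inhibition of the ligand-induced calcium signal above about 50% at the single tested concentration, limit read from the data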
# MIN6 prolif: inducers of beta-cell replication in MIN6 cells. hit rate 0.29% among 330,000. MIN6 cells proliferation, ATPlite luminescence, 48 h; cells starved in 0.2% serum; 100% = growth in 10% serum. proliferation, % at 10 µM;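 active means compounds whose signal lies at least 3.5 SD above the mean of all wells on their plate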;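 further: 0% = DMSO-treated cells in low-serum medium and 100% = 10% serum control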
# UCH37 DUB inh: blocks the human deubiquitinase UCH37; hit rate 0.33% among 330,000; inhibition, % (concentration not given with the values); AID 588478; purified proteasome/UCH37, Ub-AMC cleavage fluorescence;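 active means mean inhibition over replicate wells above about 20%, limit read from the data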;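 further: 0% = compound-free wells with enzyme and 100% = wells lacking proteasome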
# Target sequence (Q9Y5K5 whole entry, looked up): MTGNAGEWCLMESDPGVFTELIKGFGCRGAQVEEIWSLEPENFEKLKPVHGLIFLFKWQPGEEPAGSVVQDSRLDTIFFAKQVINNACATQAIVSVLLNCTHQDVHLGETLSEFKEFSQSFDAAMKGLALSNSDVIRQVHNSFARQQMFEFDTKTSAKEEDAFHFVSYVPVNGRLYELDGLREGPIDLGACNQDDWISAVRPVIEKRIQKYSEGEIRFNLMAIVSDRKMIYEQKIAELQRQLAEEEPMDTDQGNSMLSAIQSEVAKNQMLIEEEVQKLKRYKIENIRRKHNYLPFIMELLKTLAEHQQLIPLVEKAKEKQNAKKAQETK
#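 Material: Human UCH37 enzyme supplied as purified proteasome complex | Schedule: 30 min compound-proteasome preincubation then 25 min substrate reaction, room temperature | Detection: AMC fluorescence from Ub-AMC cleavage, excitation 355 nm, emission 460 nm | Benchmarks: Wells without proteasome as full block, compound-free enzyme plus substrate as uninhibited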
# * = called active by the depositor; . = no result shown.
SMILES,iPSC survival up,H9c2 protect,CRFR2-BP ag,CRFR2-BP antag,MIN6 prolif,UCH37 DUB inh
CCN(CC(=O)Nc1c(F)cccc1F)C(=O)Cc1n[nH]c(=O)c2ccccc12,0,60*,1,-7,-4,5
COc1cc(C=NNC(=O)c2ccc(F)cc2)ccc1OC(=O)c1ccco1,.,.,.,.,.,7
CS(=O)(=O)Nc1cccc2cccnc12,4,13,-2,5,-1,5
CCN1CCN(c2c(/C=C3\SC(=S)N(Cc4ccco4)C3=O)c(C)c(C#N)c(=O)n2C)CC1,0,-1,90*,-95,-6,3
COc1cc(-c2cc(NC(C)=O)c3ncc(-c4ccc(C(C)=O)cc4)n3c2)cc(OC)c1OC,-1,61*,.,.,.,.
O=C(CON=Cc1c(Cl)cccc1Cl)NNC(=O)c1ccc(Cl)cc1,.,.,.,.,.,3
Cc1ccc(CSc2nnc(SCC(=O)NN=Cc3c[nH]c4ccccc34)s2)cc1,.,.,.,.,.,3
CCCCc1nnc2c(N(C)S(=O)(=O)c3ccccc3)nc3ccccc3n12,1,1,0,59*,2,0
Cc1nc2c(C)cccc2cc1C(=O)N/N=C/c1ccc(O)cc1,2,-2,-11,71*,3,.
O=C(Nc1ncc([N+](=O)[O-])s1)c1ccc2c(c1)OCO2,0,-17,36,-1,-4,.
CNc1nc(-c2ccc3c(c2)CCN3C(=O)CC(C)(C)C)c(C)s1,0,-4,-4,-4,-3,1
COc1ccc2c(C)cc(SCc3c(C)noc3C)nc2c1,6,-15,-1,56*,-1,-2
CCOC(=O)C1CCN(C(=O)c2ccc3c(=O)n4c(nc3c2)CCCCC4)CC1,1,7,0,-5,5,1
Cc1ccc(CN2CCN(C3CCOCC3)CC2CCO)cc1 (stereo unspecified),0,2,1,80*,2,2
O=C(NCc1cccnc1)NC1(C(F)(F)F)Oc2ccc(Cl)cc2O1 (stereo unspecified),-4,58*,1,-26,-5,5
Cc1cc(C)n(-c2ccc3cccc(NS(C)(=O)=O)c3n2)n1,-1,88*,0,-6,-5,1
COc1ccc(C(=O)COc2ccccc2C(=O)Nc2ccccc2)cc1,0,14,3,-11,-1,1
COc1ccc(O)c(/C=N/NC(=O)c2c(C)nnn2-c2nonc2N)c1,-2,55*,-1,-9,2,.
Cc1cc(C)nc(-n2nc(C)cc2NC(=O)CN2CCCC2)n1,0,2,-1,0,3,1
Cc1cc(NC(=O)CSc2cc(C)c3ccccc3n2)no1,2,-4,1,1,7,2
COCCN1CCN(c2c3c(nc4cc(-c5cccc(F)c5)nn24)CCC3)CC1,1,86*,0,-3,0,-7
COc1cc(NC(=O)CC(C)=NNC(=O)C2CCCCC2)c(OC)cc1Cl,.,.,.,.,.,4
CCNc1ccc(C(=O)NN=Cc2c(C)nn(-c3ccccc3)c2N2CCCC2)cc1[N+](=O)[O-],.,.,.,.,.,7
O=c1c(O)c(-c2cccs2)oc2ccccc12,-1,30,108*,-64,-6,-25
O=c1/c(=C/c2ccc(O)c([N+](=O)[O-])c2)sc2nc3ccccc3n12,-1,-18,23,-21,.,.
SMILES,iPSC survival up,H9c2 protect,CRFR2-BP ag,CRFR2-BP antag,MIN6 prolif,UCH37 DUB inh
CCOC(=O)/C(=C/C=C1\Sc2cc(C)c(C)cc2N1CC)C(C)=O,2,-4,156*,-93,.,10
CCOC(=O)C(=O)NN=Cc1ccc(F)cc1,.,.,.,.,.,5
CC(/C=C/c1ccccc1)=NNC(=O)c1ccc(Br)cc1,.,.,.,.,.,2
O=C(Nc1nc2ccc(S(=O)(=O)N3CCCCC3)cc2s1)c1ccncc1,1,-7,-1,-9,-2,6
COc1ccc(Nc2nc(N3CCCC3)nc(N3CCCC3)n2)c(OC)c1,0,-15,0,-14,-3,4
CC1CC(=NNC(=O)CCc2ccc(S(=O)(=O)N3CCOCC3)cc2)CC(C)(C)C1 (stereo unspecified),.,.,.,.,.,1
O=C1/C(=C\c2ccc(Br)cc2)SC(=S)N1NS(=O)(=O)c1ccccc1,0,-9,0,58*,-6,4
